# The source made the active and inactive calls. The rule behind the calls is not given here.
# Columns and labels:
# HeLa = assay: Antiproliferative activity against human HeLa cells after 48 hrs by MTT assay; type: functional, cell-based
# How it was run: (§1)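 Cells seeded at 2.5 × 10⁴/well in 1640 complete medium, 37 °C, 5% CO₂, 24 h; compounds added at 100 to 0.01 µM for 48 h; D-Hank's buffer negative control. Cells washed twice with PBS, MTT (0.5 g/L in PBS, in complete medium) 4 h, DMSO to dissolve; absorbance at 492 nm (reference 630 nm). At least three experiments; mean percentage absorbance plotted against concentration.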
# [1] = Antiproliferative activity against mouse P388D1 cells after 48 hrs by MTT assay; type: functional, cell-based; conditions: P388D1, 48 h; how it was run: as §1
# Calf thymus DNA [2] = assay: Binding affinity to calf thymus DNA by fluorescence assay; type: nucleic-acid assay; conditions: Bos taurus
# How it was run: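 CT-DNA held at 50 µM with compound 1 to 25 µM in Tris–HCl (30 mM, pH 7.5); compound without DNA as control. Solutions ultrasonically shaken 1 day at 25 °C in the dark. Fluorescence read at 350 nm excitation. Scatchard binding constant K_b derived from quenching (F0 vs F1) via Scatchard plot.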
# Calf thymus DNA [3] = assay: Binding affinity to calf thymus DNA at 10 uM by circular dichroism assay; type: nucleic-acid assay; conditions: Bos taurus
# How it was run: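 CD spectra of CT-DNA (100 µM) with compound at 10 µM in Tris–HCl buffer (pH 7.0), 1-cm quartz cell, 200–600 nm; buffer spectrum subtracted.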
# Calf thymus DNA [4] = assay: Binding affinity to calf thymus DNA assessed as increase of viscosity of DNA solution at 100 uM; type: nucleic-acid assay; conditions: Bos taurus
# How it was run: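 Ubbelohde viscometry at 25 ± 0.1 °C. CT-DNA 100 µM in Tris–HCl (30 mM, pH 7.5), kept at 4 °C overnight, sonicated 10 min, filtered 0.45 µm. Flow time measured three times per sample and averaged, corrected for buffer. (η/η0)^1/3 plotted versus compound/DNA ratio.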
Structure (SMILES),IC50 (HeLa) [nM],IC50 [1] [nM],Kb (Calf thymus DNA [2]) [×10⁵ /M],Activity (Calf thymus DNA [3]),Activity (Calf thymus DNA [4])
CN(C)CCN1C(=O)c2cccc3cc(N)cc(c23)C1=O [AMONAFIDE],6020,680,1.05,–,–
CN(C)CCN1C(=O)c2cccc3cc(-c4cccc([N+](=O)[O-])c4)cc(c23)C1=O,4700,380,14.8,–,–
CN(C)CCN1C(=O)c2cccc3cc(-c4cccs4)cc(c23)C1=O,3100,680,13.2,Active,Active
CN(C)CCN1C(=O)c2cccc3cc(-c4ccccc4)cc(c23)C1=O,5700,680,10.8,Active,Active
Cc1ccc(-c2cc3c4c(cccc4c2)C(=O)N(CCN(C)C)C3=O)cc1,45800,2190,10.8,–,–
CN(C)CCN1C(=O)c2cccc3cc(-c4ccc(F)cc4)cc(c23)C1=O,–,–,12.4,–,–
CN(C)CCN1C(=O)c2cccc3cc(-c4ccc(F)c(F)c4)cc(c23)C1=O,5300,980,12.8,–,–
CN(C)CCN1C(=O)c2cccc3cc(-c4ccc(C(F)(F)F)cc4)cc(c23)C1=O,–,–,11.8,–,–

# Reference: ChEMBL document CHEMBL1641503, “5-Non-amino aromatic substituted naphthalimides as potential antitumor agents: Synthesis via Suzuki reaction, antiproliferative activity, and DNA-binding behavior” (Bioorg Med Chem, 2011)
